Laboratory results reported in PMC3629979 (Molecular imaging, 2010).

Experiments:
U87MG tumor = test: In vivo NIRF optical imaging of U87MG tumor-bearing nude mice; details: for nonspecific tumor targeting / accumulation of unconjugated dye: Cy5.5 and Cy7 data not shown; for tumor to muscle ratio, time course: 1, 2 and 4 hours postinjection, in words; for tumor to muscle ratio, time course / tumor to muscle ratio: 0.5 nmol i.v.; for tumor to muscle ratio: light intensity ratio, 4 hours postinjection, mean ± SD, n = 3
in vivo = details: female, athymic nude, mouse, U87MG tumor, iv, 0.5 nmol
[1] = for kidney uptake: 4 hours postinjection, 0.5 nmol i.v., ex vivo imaging, in words; for excretion route: inferred from kidney uptake at 4 hours postinjection
murine integrin β3 = test: Immunofluorescence colocalization in U87MG tumor sections, murine integrin β3; assay type: in vivo; details: 1 nmol i.v., 30 minutes postinjection; frozen tumor sections; one mouse
In short: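 Single female athymic nude mouse with subcutaneous U87MG xenograft (5 × 10⁶ cells, right front flank; tumours 100 to 300 mm³) given 1 nmol Cy5.5-labelled test compound by tail vein. Killed at 30 min, perfused with 20 mL PBS, tumour frozen-sectioned. Sections incubated 1 h at room temperature with hamster antimouse integrin β3 (1:100), then FITC secondary (1:200). Fluorescence microscopy overlay.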

Compound | nonspecific tumor targeting / accumulation of unconjugated dye (U87MG tumor) | tissue uptake at 4 h (in vivo) | tumor to muscle ratio, time course (U87MG tumor) | tumor to muscle ratio (U87MG tumor) | kidney uptake [1] | excretion route [1] | other results
CCN1C(=CC=CC=CC=CC2=[N+](CCCCCC(=O)O)c3ccc(S(=O)(=O)O)cc3C2(C)C)C(C)(C)c2cc(S(=O)(=O)[O-])ccc21 [Cy7, reference compound] | relatively high tumor-nonspecific targeting | – | – | – | – | – | –
CC1(C)C(/C=C/C2=C(Oc3ccc(S(=O)(=O)O)cc3)C(=C/C=C3/N(CCCCS(=O)(=O)O)c4ccc(S(=O)(=O)[O-])cc4C3(C)C)/CCC2)=[N+](CCCCCC(=O)O)c2ccc(S(=O)(=O)O)cc21 [IRDye800, reference compound] | only a lower nonspecific tumor accumulation | – | – | – | – | – | –
CC1(C)C(=CC=C2CCCC(C=CC3=[N+](CCCCCC(=O)N[C@@H](CCC(=O)NCCOCCOCCOCCOCCC(=O)NCCCC[C@@H]4NC(=O)[C@@H](Cc5ccccc5)NC(=O)[C@H](CC(=O)O)NC(=O)CNC(=O)[C@H](CCCNC(=N)N)NC4=O)C(=O)NCCOCCOCCOCCOCCC(=O)NCCCC[C@@H]4NC(=O)[C@@H](Cc5ccccc5)NC(=O)[C@H](CC(=O)O)NC(=O)CNC(=O)[C@H](CCCNC(=N)N)NC4=O)c4ccc(S(=O)(=O)O)cc4C3(C)C)=C2Oc2ccc(S(=O)(=O)O)cc2)N(CCCCS(=O)(=O)[O-])c2ccc(S(=O)(=O)O)cc21 [IRDye800-PEG4-RGD2, IRDye800-E[PEG4-c(RGDfK)]2] | – | 5.87 ± 1.21 %ID/g | increased tumor to muscle ratios from 1 to 4 hours | 4.63 ± 0.28 | high kidney uptake | mainly excreted by the renal route | –
CC1(C)C(=CC=C2CCCC(C=CC3=[N+](CCCCCC(=O)N[C@@H](CCC(=O)NCCCC[C@@H]4NC(=O)[C@@H](Cc5ccccc5)NC(=O)[C@H](CC(=O)O)NC(=O)CNC(=O)[C@H](CCCNC(=N)N)NC4=O)C(=O)NCCCC[C@@H]4NC(=O)[C@@H](Cc5ccccc5)NC(=O)[C@H](CC(=O)O)NC(=O)CNC(=O)[C@H](CCCNC(=N)N)NC4=O)c4ccc(S(=O)(=O)O)cc4C3(C)C)=C2Oc2ccc(S(=O)(=O)O)cc2)N(CCCCS(=O)(=O)[O-])c2ccc(S(=O)(=O)O)cc21 [IRDye800-RGD2, IRDye800-E[c(RGDfK)]2] | – | 2.71 ± 0.77 %ID/g | increased tumor to muscle ratios from 1 to 4 hours | 3.31 ± 0.22 | high kidney uptake | mainly excreted by the renal route | –
Cy5.5 [reference compound] | relatively high tumor-nonspecific targeting | – | – | – | – | – | –
Cy5.5-E[PEG4-c(RGDfK)]2 [Cy5.5-PEG4-RGD2] | – | – | – | – | – | – | colocalization with murine integrin β3 (murine integrin β3): good colocalization
